What all share (assay type): functional
Common to all, as to details: route intraperitoneal

The test system of test [1] is Mus musculus. The experiment in a line: Antitumor activity against mouse P388 cells allografted in DBA/2 mouse assessed as tumor growth inhibition at 20 mg/kg, ip qd for 2 weeks (reference value: 100%). The essentials: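 DBA/2 male mice (20 g) implanted with 10^6 P-388 cells on day 0, then dosed ip at 20 mg/kg/day for 2 weeks. T/C computed by the NIH protocol; T/C ≥120 counted as significant. 5-Fluorouracil served as internal standard.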

Test [2] concerns Mus musculus. The experiment in a line: Antiinflammatory activity in CF1 mouse assessed as increase in foot weight at 20 mg/kg, ip administered 3 hrs and 30 mins prior to carrageenan-challenge measured after 3 hrs (reference value: 97 +/- 10 mg).
Test [3] deals with Mus musculus. Put plainly: Antiinflammatory activity in CF1 mouse assessed as increase in foot weight at 10 mg/kg, ip administered 3 hrs and 30 mins prior to carrageenan-challenge measured after 3 hrs (reference value: 97 +/- 10 mg).
The test system of test [4] is Mus musculus. The experiment in a line: Antiinflammatory activity in CF1 mouse assessed as inhibition of carrageenan-induced paw edema at 20 mg/kg, ip administered 3 hrs and 30 mins prior to carrageenan-challenge measured after 3 hrs (reference value: 0%). In general terms: Carrageenan injected into the paw causes an acute inflammation.
Test [5] deals with Mus musculus. Put plainly: Antiinflammatory activity in CF1 mouse assessed as inhibition of carrageenan-induced paw edema at 10 mg/kg, ip administered 3 hrs and 30 mins prior to carrageenan-challenge measured after 3 hrs (reference value: 0%).
Test [6] deals with Mus musculus. The experiment in a line: Antitumor activity against mouse P388 cells allografted in DBA/2 mouse assessed as host survival on day 7 at 20 mg/kg, ip qd for 2 weeks. The procedure, abridged: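 P388 leukemia in male DBA/2 mice (20 g): 10⁶ cells implanted on day 0. Compounds were given ip at 20 (mg/kg)/day for 2 weeks. Survival was expressed as T/C by the NIH protocol; T/C > 120 counted as significant. 5-Fluorouracil was the internal standard.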

As a reminder, the inhibition in vivo is the drop in the measured response relative to a control, in per cent. As to `COc1ccc2c(c1)c(CC(=O)O)c(C)n2C(=O)c1ccc(Cl)cc1` [INDOMETHACIN], in the test on Mus musculus [1], the T/C is recorded as 100. The Activity in the test on Mus musculus [2] was determined as 97 mg; in the test on Mus musculus [3], 23 mg. Further, the inhibition in vivo at 20 mg/kg with Mus musculus [4] was found to be 0%. The inhibition in vivo at 10 mg/kg with Mus musculus [5] worked out at 74%. Besides, the Survival in the test with Mus musculus [6] was 9.66 days.

Source of the values: ChEMBL document CHEMBL3244350, “Antitumor and antiinflammatory agents: N-benzoyl-protected cyanomethyl esters of amino acids” (J Med Chem, 1979).
